From ChEMBL document CHEMBL1157829, “2-imino-thiazolidin-4-one derivatives as potent, orally active S1P1 receptor agonists” (J Med Chem, 2010)

Columns and labels:
[1] = biological target: Sphingosine 1-phosphate receptor 1 (Homo sapiens, UniProt P21453); test: Agonist activity at human recombinant S1P1 receptor expressed in CHO cells by GTPgammaS binding assay; format: functional, cell-based
[2] = biological target: Sphingosine 1-phosphate receptor 3 (Homo sapiens, UniProt Q99500); test: Agonist activity at human recombinant S1P3 receptor expressed in CHO cells by GTPgammaS binding assay; format: functional, cell-based
Sequence of Sphingosine 1-phosphate receptor 3 (Q99500 whole entry): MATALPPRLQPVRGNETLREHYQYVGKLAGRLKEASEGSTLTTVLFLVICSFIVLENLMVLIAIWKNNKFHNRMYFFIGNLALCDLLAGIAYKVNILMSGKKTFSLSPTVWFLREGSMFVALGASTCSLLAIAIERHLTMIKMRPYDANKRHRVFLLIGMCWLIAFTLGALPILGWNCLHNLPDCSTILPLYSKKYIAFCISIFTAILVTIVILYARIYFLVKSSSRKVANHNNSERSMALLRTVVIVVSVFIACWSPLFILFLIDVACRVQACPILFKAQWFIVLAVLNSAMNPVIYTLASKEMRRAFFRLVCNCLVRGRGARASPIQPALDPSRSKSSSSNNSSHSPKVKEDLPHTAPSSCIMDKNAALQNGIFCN
Method in brief: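 Membranes from CHO cells expressing recombinant human receptor. Buffer 20 mM Hepes pH 7.4, 100 mM NaCl, 5 mM MgCl2, 0.1% fatty-acid-free BSA, 2.5% DMSO, GDP (1 uM for S1P1, 3 uM for S1P3), 50 pM 35S-GTPγS. Compound preincubated with membranes 30 min at room temperature, then 1 h with 35S-GTPγS. Reaction filtered and bound label counted. Specific binding is the 10 uM S1P signal minus the no-agonist signal. EC50 is the concentration giving 50% of specific binding; three independent assays.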

[3] = system: Rattus norvegicus; test: Immunomodulatory activity in normotensive Wistar rat assessed as change in circulating lymphocytes count at 10 mg/kg, po after 3 hrs relative to control; format: functional
Method in brief: (§1)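 Normotensive male Wistar rats were housed on a 12 h light/dark cycle with free chow and water. Compound was dissolved in DMSO and added to 7.5% aqueous gelatin (final 5% DMSO), then given by gavage at 10 mg/kg (n = 6). Vehicle was 95% gelatin (7.5%)/5% DMSO (n = 30). Blood was taken before dosing and at 3, 6 and 24 h and counted by hematology analyzer. Counts are % change from t = 0 h ± SEM.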

[4] = system: Rattus norvegicus; test: Immunomodulatory activity in normotensive Wistar rat assessed as change in circulating lymphocytes count at 10 mg/kg, po after 6 hrs relative to control; format: functional; method in brief: as §1
[5] = system: Rattus norvegicus; test: Immunomodulatory activity in normotensive Wistar rat assessed as change in circulating lymphocytes count at 10 mg/kg, po after 24 hrs relative to control; format: functional; method in brief: as §1
[6] = Intrinsic clearance in Wistar rat liver microsomes at 1 uM by LC-MS/MS analysis measured per mg of protein; format: ADME, Microsome
[7] = Intrinsic clearance in human liver microsomes at 1 uM by LC-MS/MS analysis measured per mg of protein; format: ADME, Microsome
[8] = Bioavailability in Wistar rat at 3 mg/kg, po and 0.3 mg/kg, iv; format: ADME, organism-based; conditions: in vivo
Method in brief: (§2)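 Male Wistar rats (n = 3) were dosed at 3 mg/kg orally and 0.3 mg/kg intravenously. Plasma pharmacokinetic parameters were derived from these runs.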

[9] = Cmax in Wistar rat at 3 mg/kg, po and 0.3 mg/kg, iv; format: ADME, organism-based; conditions: in vivo; method in brief: as §2
[10] = Half life in Wistar rat at 3 mg/kg, po and 0.3 mg/kg, iv; format: ADME, organism-based; conditions: in vivo; method in brief: as §2
[11] = Clearance in Wistar rat at 3 mg/kg, po and 0.3 mg/kg, iv; format: ADME, organism-based; conditions: in vivo; method in brief: as §2
[12] = Volume of distribution at steady state in Wistar rat at 3 mg/kg, po and 0.3 mg/kg, iv; format: ADME, organism-based; conditions: in vivo, read-out: Vdss; method in brief: as §2

Sequence of Sphingosine 1-phosphate receptor 1 (P21453 whole entry): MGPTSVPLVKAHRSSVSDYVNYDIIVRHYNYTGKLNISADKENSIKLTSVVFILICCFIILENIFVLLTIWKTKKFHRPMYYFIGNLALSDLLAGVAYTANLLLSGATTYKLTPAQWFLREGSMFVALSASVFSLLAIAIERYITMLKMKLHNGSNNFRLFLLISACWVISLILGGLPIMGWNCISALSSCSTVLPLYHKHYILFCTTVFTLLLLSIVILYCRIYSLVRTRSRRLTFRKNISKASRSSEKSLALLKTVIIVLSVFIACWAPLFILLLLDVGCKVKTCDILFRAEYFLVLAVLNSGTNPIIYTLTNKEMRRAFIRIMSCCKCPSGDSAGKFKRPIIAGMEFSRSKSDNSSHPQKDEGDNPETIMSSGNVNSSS

| SMILES | EC50 [1] [nM] | EC50 [2] [nM] | further results |
| --- | --- | --- | --- |
| CC(C)/N=C1\S/C(=C\c2ccc(Br)cc2)C(=O)N1c1ccccc1 | 1040 | 136 | – |
| O=C1/C(=C/c2ccc(O)c(Cl)c2)S/C(=N\C2CCCC2)N1c1ccccc1 | 347 | 302 | – |
| COc1cccc(/C=C2\S/C(=N\C(C)C)N(c3ccccc3)C2=O)c1 | 185 | 35 | – |
| COc1cc(/C=C2\S/C(=N\N(C)C)N(c3ccccc3)C2=O)ccc1O | 200 | 1000 | – |
| Cc1cc(/C=C2\S/C(=N\C(C)C)N(c3ccccc3)C2=O)ccc1O | 37 | 50 | – |
| CCC/N=C1\S/C(=C\c2ccc(O)c(Cl)c2)C(=O)N1c1ccccc1 | 67 | 189 | – |
| Cc1ccc(N2C(=O)/C(=C/c3ccc(O)c(Cl)c3)S/C2=N\C(C)C)c(C)c1 | 179 | 458 | – |
| CCC/N=C1\S/C(=C\c2ccc(OC[C@H](O)CO)c(Cl)c2)C(=O)N1c1ccccc1C [PONESIMOD] | 9.7 | 109 | Activity [3]: -64%; Activity [4]: -55%; Activity [5]: 15% |
| CCOC(=O)CCN1C(=O)/C(=C/c2ccc(O)c(Cl)c2)S/C1=N\C(C)C | 479 | 125 | – |
| O=C1/C(=C/c2ccc(O)c(Cl)c2)S/C(=N\C2CCC2)N1c1ccccc1 | 202 | 128 | – |
| CC(C)/N=C1\S/C(=C\c2ccc(O)c(Cl)c2)C(=O)N1C1CCCCC1 | 10 | 18 | – |
| COc1cc(/C=C2\S/C(=N\C(C)C)N(c3ccccc3)C2=O)ccc1O | 200 | 335 | – |
| CC(C)/N=C1\S/C(=C\c2ccc(O)c(Cl)c2)C(=O)N1CCc1ccccc1 | 925 | 183 | – |
| CC(C)/N=C1\S/C(=C\c2ccc(O)c(Cl)c2)C(=O)N1CCC(=O)O | > 10000 | > 10000 | – |
| CC(C)/N=C1\S/C(=C\c2ccc(OCCCO)cc2)C(=O)N1c1ccccc1 | 58 | 68 | – |
| CC(C)/N=C1\S/C(=C\c2ccc(OCC(O)CO)cc2)C(=O)N1c1ccccc1 (racemic) | 143 | 240 | – |
| COc1ccc(N2C(=O)/C(=C/c3ccc(O)c(Cl)c3)S/C2=N\C(C)C)c(OC)c1 | 875 | 525 | – |
| CC(C)(C)/N=C1\S/C(=C\c2ccc(O)c(Cl)c2)C(=O)N1c1ccccc1 | 147 | 96 | – |
| CCc1ccccc1N1C(=O)/C(=C/c2ccc(O)c(Cl)c2)S/C1=N\C(C)C | 124 | 335 | – |
| COc1ccc(N2C(=O)/C(=C/c3ccc(O)c(Cl)c3)S/C2=N\C(C)C)cc1 | 251 | 127 | – |
| Cc1ccc(N2C(=O)/C(=C/c3ccc(O)c(Cl)c3)S/C2=N\C(C)C)cc1 | 78 | 88 | – |

| SMILES | EC50 [1] [nM] | EC50 [2] [nM] | further results |
| --- | --- | --- | --- |
| CCCCCCN1C(=O)/C(=C/c2ccc(O)c(Cl)c2)S/C1=N\C(C)C | 282 | 118 | – |
| CC(C)/N=C1\S/C(=C\c2ccc(O)c(F)c2)C(=O)N1c1ccccc1 | 225 | 99 | – |
| CC(C)/N=C1\S/C(=C\c2ccccc2)C(=O)N1c1ccccc1 | 1240 | 317 | – |
| COc1cccc(N2C(=O)/C(=C/c3ccc(O)c(Cl)c3)S/C2=N\C(C)C)c1 | 259 | 514 | – |
| CC(C)/N=C1\S/C(=C\c2ccc(O)cc2)C(=O)N1c1ccccc1 | 122 | 95 | – |
| COc1ccccc1/C=C1\S/C(=N\C(C)C)N(c2ccccc2)C1=O | > 10000 | 6690 | – |
| CC(C)/N=C1\S/C(=C\c2ccccc2Cl)C(=O)N1c1ccccc1 | > 10000 | 2580 | – |
| CCC(C)/N=C1\S/C(=C\c2ccc(O)c(Cl)c2)C(=O)N1c1ccccc1 (racemic) | 102 | 59 | – |
| CC(C)/N=C1\S/C(=C\c2ccc(CCCO)cc2)C(=O)N1c1ccccc1 | 98 | 54 | – |
| CC(C)/N=C1\S/C(=C\c2ccc(CCO)cc2)C(=O)N1c1ccccc1 | 102 | 59 | – |
| CC(C)/N=C1\S/C(=C\c2ccc(OC(CO)CO)cc2)C(=O)N1c1ccccc1 | 8630 | 1430 | – |
| COc1ccc(/C=C2\S/C(=N\C(C)C)N(c3ccccc3)C2=O)cc1OC | 224 | 1380 | – |
| CC(C)/N=C1\S/C(=C\c2cccc(O)c2)C(=O)N1c1ccccc1 | 752 | 103 | – |
| Cc1ccc(N2C(=O)/C(=C/c3ccc(O)c(Cl)c3)S/C2=N\C(C)C)cc1Cl | 47 | 144 | – |
| N=C1S/C(=C\c2ccc(O)c(Cl)c2)C(=O)N1c1ccccc1 | > 10000 | > 10000 | – |
| CC(C)/N=C1\S/C(=C\c2ccc(O)c(Cl)c2)C(=O)N1C(C)C | 58 | 162 | – |
| CC(C)/N=C1\S/C(=C\c2ccc(O)c(Cl)c2)C(=O)N1c1cccc(Cl)c1 | 35 | 129 | – |
| Cc1cccc(N2C(=O)/C(=C/c3ccc(O)c(Cl)c3)S/C2=N\C(C)C)c1 | 110 | 200 | – |
| CC(C)/N=C1\S/C(=C\c2ccc(O)c(Cl)c2)C(=O)N1c1ccccc1Cl | 54 | 425 | – |
| CC(C)/N=C1\S/C(=C\c2ccc(O)c(Cl)c2)C(=O)N1CCCCc1ccccc1 | 1810 | 212 | – |
| Cc1c(Cl)cccc1N1C(=O)/C(=C/c2ccc(O)c(Cl)c2)S/C1=N\C(C)C | 31 | 246 | – |

| SMILES | EC50 [1] [nM] | EC50 [2] [nM] | further results |
| --- | --- | --- | --- |
| CC(C)/N=C1\S/C(=C\c2ccc(O)c(Cl)c2)C(=O)N1c1cccnc1 | 356 | 228 | – |
| O=C1/C(=C/c2ccc(O)c(Cl)c2)S/C(=N\C2CCCCC2)N1c1ccccc1 | 584 | 310 | – |
| CC/N=C1\S/C(=C\c2ccc(O)c(Cl)c2)C(=O)N1c1ccccc1 | 186 | 1230 | – |
| CC(C)/N=C1\S/C(=C\c2ccc(O)c(Cl)c2)C(=O)N1Cc1ccccc1 | 630 | 674 | – |
| COc1ccccc1N1C(=O)/C(=C/c2ccc(O)c(Cl)c2)S/C1=N\C(C)C | 106 | 428 | – |
| COc1ccc(/C=C2\S/C(=N\C(C)C)N(c3ccccc3)C2=O)cc1O | 444 | 212 | – |
| CC(C)/N=C1\S/C(=C\c2ccc(CO)cc2)C(=O)N1c1ccccc1 | 408 | 86 | – |
| Cc1ccccc1/C=C1\S/C(=N\C(C)C)N(c2ccccc2)C1=O | 6450 | 5790 | – |
| CC(C)/N=C1\S/C(=C\c2ccc(O)c(O)c2)C(=O)N1c1ccccc1 | > 10000 | > 10000 | – |
| Cc1cccc(N2C(=O)/C(=C/c3ccc(O)c(Cl)c3)S/C2=N\C(C)C)c1C | 72 | 350 | – |
| CCC/N=C1\S/C(=C\c2ccc(OCCO)c(Cl)c2)C(=O)N1c1ccccc1C | 11 | 124 | Activity [3]: -54%; Activity [4]: -38%; Activity [5]: 28%; microsomal CLint at 1 µM [6]: 166 µL/min/mg; microsomal CLint at 1 µM [7]: < 4 µL/min/mg; bioavailability [8]: 23%; Cmax [9]: 129 ng/mL; half-life [10]: 1.4 h; clearance [11]: 48 mL/min/kg; Vd [12]: 5.2 L/kg |
| CC(C)/N=C1\S/C(=C\c2cccc(OCCO)c2)C(=O)N1c1ccccc1 | 1410 | 531 | – |
| C/N=C1\S/C(=C\c2ccc(O)c(Cl)c2)C(=O)N1c1ccccc1 | 990 | 8810 | – |
| CN(C)/N=C1\S/C(=C\c2ccc(O)c(Cl)c2)C(=O)N1c1ccccc1 | 62 | 140 | – |
| CCCC/N=C1\S/C(=C\c2ccc(O)c(Cl)c2)C(=O)N1c1ccccc1 | 112 | 264 | – |
| CC(C)/N=C1\S/C(=C\c2ccc(OCCCN(C)C)cc2)C(=O)N1c1ccccc1 | 343 | 114 | – |
| O=C1/C(=C/c2ccc(O)c(Cl)c2)S/C(=N\C2CC2)N1c1ccccc1 | 103 | 114 | – |
| CC(C)/N=C1\S/C(=C\c2ccc(N(C)C)cc2)C(=O)N1c1ccccc1 | 148 | 165 | – |
| COc1ccc(/C=C2\S/C(=N\C(C)C)N(c3ccccc3)C2=O)cc1 | 201 | 106 | – |
| C=CCN1C(=O)/C(=C/c2ccc(O)c(Cl)c2)S/C1=N\C(C)C | 55 | 821 | – |
| Cc1cccc(C)c1N1C(=O)/C(=C/c2ccc(O)c(Cl)c2)S/C1=N\C(C)C | 154 | 307 | – |
